# Screening results (PubChem BioAssay)
# EBV gp42 inh – Epstein-Barr virus gp42 inhibitors, primary screen, biochemical, uHTS, fluorescence polarization | Glycoprotein 42 (Epstein-Barr virus (strain AG876)), Q1HVG2 | Fluorescence polarization binding assay, mP read-out | inhibition, % (tested at 21.74 µM) | 220,000 compounds, 0.42% hits | AID 1085, 2008; in the data active means inhibition above about 50%
# Target sequence (Q1HVG2 whole entry, looked up): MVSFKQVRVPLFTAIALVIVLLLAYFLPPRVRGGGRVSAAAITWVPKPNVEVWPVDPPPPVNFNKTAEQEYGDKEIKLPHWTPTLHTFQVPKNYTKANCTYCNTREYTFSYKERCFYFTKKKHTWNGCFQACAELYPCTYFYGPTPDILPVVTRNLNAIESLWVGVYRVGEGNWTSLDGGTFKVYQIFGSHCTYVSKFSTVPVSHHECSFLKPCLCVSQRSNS
# CHOP inhibitor – inhibitors of CHOP promoter induction, primary screen, cell-based, unfolded protein response, luciferase reporter; AID 2732, 2010; CHO-K1 CHOP-promoter luciferase, tunicamycin-induced, 15-18 h; 220,000 compounds, 3.8% hits; inhibition, % at 10 µM;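 active means compounds that reduced the stress-induced luciferase reporter signal by more than about 70% of percent inhibition, limit read from the data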;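 further: 0% = tunicamycin plus vehicle and 100% = wells without tunicamycin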
# WT yeast gro inh – growth inhibition of WT strain, primary screen, mitochondrial fusion inhibitor project, WT and mutant strains, chemical genetic; mitochondrial fusion phenotypic screen; AID 1362, 2008; inhibition, % at 10 µM; 190,000 compounds, 2.1% hits; in the data active means inhibition above about 58%; tested in S. cerevisiae
# MPTP block – mitochondrial permeability transition pore inhibitors, primary screen, biochemical, isolated mouse mitochondria, absorbance; Ca2+ swelling absorbance, 30 min; inhibition, % at 10 µM; 360,000 compounds, 1.4% hits; AID 602449, 2012;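 active means inhibition of 50% or more, scaled per plate between neutral and stimulator controls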;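 further: 0% = DMSO wells given calcium and 100% = 1 mM EGTA wells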
# TbMetRS inhib – T. brucei MetRS inhibitors, primary screen, biochemical, luminescence; purified T. brucei MetRS, ATP depletion, Kinase-Glo luminescence; inhibition, % at 11.9 µM; 360,000 compounds, 0.4% hits;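 active means inhibition above a per-plate cutoff of the control wells' mean inhibition plus 3 SD, cut at about 5.5% in these data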;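 further: 0% = DMSO wells median and 100% = median of wells with control inhibitor compound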
#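 assay system = parasite MetRS enzyme | timing = 15 min preincubation, 2 h reaction, all 25 °C | evaluation = percent inhibition relative to median high and low control wells | medium = HEPES buffer containing pyrophosphatase, BSA, spermine, DTT | compound = single dose, 11.9 µM final nominal, 0.9% final DMSO | detection = Kinase-Glo luminescence, ATP depletion format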
# GRIN3A LBD mod – binders of NR3A ligand-binding domain, primary screen, biophysical, differential scanning fluorimetry, uHTS. Glutamate receptor ionotropic, NMDA 3A (GRIN3A) ligand-binding domain. NR3A LBD differential scanning fluorimetry, Tm shift; 0% = protein alone, 100% = glycine-bound protein. Tm shift relative to glycine control, % at 25 µM. 340,000 compounds, 2.5% hits. AID 1259313, 2017;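 active means melting temperature shift of at least 10% of the positive control shift, at one fixed dose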
# * = called active by the depositor; · = no result shown. The list is not random: actives were taken first. Their share in the collection is about 6.4%.
SMILES,EBV gp42 inh,CHOP inhibitor,WT yeast gro inh,MPTP block,TbMetRS inhib,GRIN3A LBD mod
Cc1cccc(C)c1OCC(O)Cn1ccnc1C (stereo not drawn),83.5*,-8.4,3.3,0.2,-0.7,2.8
CCc1ccccc1NC(=S)N(Cc1ccco1)C(C)c1cccs1 (stereo not drawn),-1.6,-0.5,76.2*,1.3,0.3,-1.0
COc1ccc(NC(=O)c2ccc(NC(=O)CN3CCN(c4ccc(O)cc4)CC3)cc2)cc1,·,·,·,-1.6,-0.3,17.2*
O=C(/C=C/c1cccc(O)c1)c1cccnc1,-9.4,-44.1,5.5,0.9,-0.9,-0.8
Cc1ccc(C(=O)OCC(=O)Nc2sccc2C(N)=O)cc1NC(=O)c1ccco1,10.0,71.9*,2.9,0.3,-0.7,-17.8
CC(C)OC(=O)c1cc2c(ccn2C)n1CC(=O)N(Cc1ccccc1)c1ccc(F)cc1,19.9,70.5*,46.7,-0.2,-0.7,-4.6
COC(=O)c1cnc(SCc2ccc(Cl)cc2)n1C,0.8,75.3*,3.0,1.7,0.3,-2.7
COc1ccc(/C=N/n2c(-c3n[nH]c4c3CCC4)n[nH]c2=S)cc1OC,-10.6,6.2,-14.2,-0.7,-0.2,1.3
O=C(O)c1ccc(/C=N/Nc2ccc(C(F)(F)F)cn2)cc1,-14.9,1.0,5.8,-1.0,-0.7,0.2
O=c1nc2s/c(=C\c3ccc(-c4ccccc4[N+](=O)[O-])o3)c(=O)n2nc1-c1ccccc1,175.7*,6.1,-1.7,4.6,0.3,-6.6
Cc1cc(C)nc(NC(=O)/C=C/c2ccccc2Cl)n1,-13.8,14.8,-0.6,-3.6,-0.5,-1.8
COc1cc(-c2coc3c(C(=O)NCc4ccc(N(C)C)cc4)cccc23)ccc1O,·,·,·,0.4,0.2,·
OCCN(CCO)CC(O)COc1ccc(C23CC4CC(CC(C4)C2)C3)cc1 (stereo not drawn),-8.2,26.9,95.5*,-0.9,0.2,-0.6
CCC(C)(C)NC(=O)c1cccc(NC(=O)C(C)C)c1,-8.0,4.3,-8.4,-0.4,0.4,-2.9
Cc1cccc(NC(=O)COc2cccc3c2CCN(C)C3=O)c1C,5.4,8.6,6.5,13.2,-0.3,0.0
COc1ccc(-c2csc(NC(=S)NC(=O)/C=C/c3ccco3)n2)cc1OC,1.9,95.4*,-27.4,-2.3,-0.7,12.6*
Cc1noc(C)c1C(=O)Nc1ccccc1N1CCOCC1,·,·,·,-1.5,-0.1,-1.0
O=C(CCCSc1ccccc1)Nc1nc(-c2ccccn2)cs1,-12.7,-43.7,68.8*,-3.6,0.2,-5.7
COC(=O)c1cc(NC(=O)CSc2nncn2C)cc(C(=O)OC)c1,-15.9,-4.3,-3.8,-1.7,-0.9,11.2*
COc1ccccc1-c1cc(C(F)(F)F)nc(N2CCCC2)n1,-8.8,28.2,14.1,0.1,-0.4,1.2
Cc1ccc(-c2csc(NC(=O)c3cccc([N+](=O)[O-])c3)n2)cc1,5.2,22.6,9.1,5.1,0.5,24.6*
Cc1ccc(Cn2ncc3c(N4CCN(c5ccccc5C)CC4)ncnc32)cc1,-2.3,50.8,64.9*,2.2,0.0,-0.2
CC1CCN(c2nc(-c3cccnc3)nc3scc(-c4ccccc4)c23)CC1,-39.7,-1.0,59.6*,5.7,0.0,0.6
c1ccc(-c2nc(NCc3cccs3)c3ccccc3n2)cc1,·,·,·,1.2,0.6,18.3*
Cc1ccc(NC(=O)CN2CCC(Cc3ccccc3)CC2)cc1S(=O)(=O)N(C)C,-2.6,17.1,23.4,2.9,-0.3,-1.4
SMILES,EBV gp42 inh,CHOP inhibitor,WT yeast gro inh,MPTP block,TbMetRS inhib,GRIN3A LBD mod
COc1ccc(Cn2c(C3CC3)nc3ccc(NC(=O)C4CC4)cc3c2=O)cc1,-5.9,-5.8,-12.1,-9.1,-0.5,-14.4
CC1NC(=O)COC1c1ccccc1 (stereo not drawn),·,·,·,1.0,0.5,·
COc1ccc(NC(=O)Cn2nnc(-c3ccccc3NC(=O)c3cccs3)n2)cc1,-6.2,73.1*,7.5,1.4,-0.2,10.5*
Cc1ccc(S(=O)(=O)N2CCC(C(=O)OCCOc3cccc(C)c3)CC2)cc1,·,·,·,2.7,0.2,20.2*
CN1CCN(C(=O)c2cc(COc3c(F)cccc3F)on2)CC1c1ccccc1 (stereo not drawn),-13.9,17.0,79.5*,-0.8,-0.7,-1.4
O=C(O)c1cc(NC(=O)C2CCCO2)cc(C(=O)O)c1 (stereo not drawn),·,·,·,0.7,0.2,0.7
Cc1cc(C)c(S(=O)(=O)Nc2ccc(O)cc2)c(C)c1,-11.2,38.7,10.3,1.1,0.1,2.8
Clc1ccc(CSc2cc3c(nn2)-c2ccccc2CC3)cc1,6.6,76.5*,32.1,6.9,-1.7,-8.3
COc1ccc2o/c(=N\O)c(C(=O)Nc3ccc(C)cc3)cc2c1,-7.8,20.7,4.1,1.3,0.0,16.2*
COc1cc(NC(=O)c2ccc(C)cc2C)ccc1NC(=O)c1cc2ccccc2o1,·,·,·,2.6,-0.9,-10.1
O=C(c1ccc2c(c1)OCO2)N1CCC2(CC1)Oc1ccc(Cl)cc1C(=O)C21CC(c2ccc(Cl)cc2)=NO1 (stereo not drawn),-10.3,-15.8,·,·,·,·
Cc1csc(Nc2nc(N)c(C(=O)Nc3cc(Cl)ccc3F)o2)n1,·,·,·,0.7,0.3,21.8*
NS(=O)(=O)c1ccc(CCNC(=O)C2CCCN2C(=O)c2cccs2)cc1 (stereo not drawn),·,·,·,-0.1,-0.3,·
C=CCN(c1cccc(C(F)(F)F)c1)S(=O)(=O)c1cccc(C(=O)OCC(=O)Nc2ccccc2)c1,-19.4,23.5,14.2,-12.1,0.1,5.5
O=C1c2ccccc2-n2c1nc1ccccc1c2=O,-14.3,21.3,66.0*,-1.6,-0.3,-0.5
Cc1cc(N2CCN(C(c3ccccc3)c3ccc(Cl)cc3)CC2)n2ncnc2n1 (stereo not drawn),-3.5,33.4,74.5*,-3.6,0.0,-2.1
COc1cc2nc(CN(CCC(C)C)Cc3nc4cc(OC)c(OC)cc4c(=O)[nH]3)[nH]c(=O)c2cc1OC,-27.2,-13.4,3.9,0.2,-0.8,10.9*
CCCC(=O)O[C@H]1C[C@@H](C)N(C(=O)c2ccccc2)c2ccc(C)cc21,-7.0,73.9*,22.7,-3.9,-0.3,-3.2
Cc1nc(NC(=O)/C=C/c2ccccc2)sc1C(=O)Nc1cccc(Cl)c1,0.6,56.2,4.4,4.2,-0.6,31.6*
CCCOc1ccc(N2C(=O)CC(S/C(N)=N/N=C(\C)c3cccs3)C2=O)cc1 (stereo not drawn),-12.7,56.0,-14.9,3.0,-0.2,·
O=[N+]([O-])c1ccc(Nc2ccccc2)nc1,-10.5,5.1,-35.1,4.0,0.1,11.6*
